{"source": "ChEMBL document CHEMBL3271979", "about": "“Inhibition of solid tumors by nitrosoureas. 1. Lewis lung carcinoma” (1977)", "key": {"[1]": {"tested_on": "Mus musculus", "experiment": "Antitumor activity against mouse advanced Lewis lung carcinoma allografted in BDF1 mouse assessed as disease cure at 90 mg/kg, ip administered as single dose on 7th day post-tumor implantation measured for 80 days post-drug treatment", "type": "functional, organism-based", "set-up": "dose 90 mg/kg", "summary_of_the_method": "(§1)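 BDF1 mice (C57Blk/6 × DBA/2) implanted sc by trocar with Lewis lung tumor fragments of about 40 mg, taken only from bacteriologically sterile donor tumors. Mice bearing tumors of about 400 mg (day 6-7) were selected. Each received a single ip dose on day 7, at or below the LD10 in normal mice. Groups were of 10 mice. Tumor weight was taken from calipers as w = ab²/2, measured at least twice weekly. Matched non-tumor mice served as toxicity controls.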"}, "[2]": {"experiment": "Antitumor activity against mouse advanced Lewis lung carcinoma allografted in BDF1 mouse assessed as increase in host life span at 90 mg/kg, ip administered as single dose on 7th day post-tumor implantation", "type": "functional", "details": "route intraperitoneal", "summary_of_the_method": "(§2)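 BDF1 mice (C57Blk/6 × DBA/2) implanted sc by trocar with about 40 mg Lewis lung tumor fragments from bacteriologically sterile donors. Advanced-disease groups held tumors of about 400 mg by day 6-7, sized by caliper (w = ab²/2). Single ip injection on day 7, in water or saline vehicle, at or below the LD10 in normal mice. Tumors measured at least twice weekly.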"}, "[3]": {"tested_on": "Mus musculus", "experiment": "Antitumor activity against mouse advanced Lewis lung carcinoma allografted in ip dosed BDF1 mouse assessed as disease cure administered as single dose on day 6 or 7 post-tumor implantation", "type": "functional, organism-based", "summary_of_the_method": "as §1"}, "[4]": {"experiment": "Antitumor activity against mouse advanced Lewis lung carcinoma allografted in ip dosed BDF1 mouse assessed as increase in host lifespan administered as single dose on day 6 or 7 post-tumor implantation", "type": "functional", "summary_of_the_method": "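Advanced Lewis lung model: about 40 mg fragments implanted sc by trocar into BDF1 mice, and mice with tumors of about 400 mg (day 6-7) selected. Tumor weight from calipers, w = ab²/2. Agent given as one ip dose in distilled water or physiological saline. Nontumor-bearing mice received matching doses as toxicity controls.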"}, "[5]": {"experiment": "Antitumor activity against mouse early Lewis lung carcinoma allografted in BDF1 mouse assessed as increase in host life span at 13 mg/kg, ip administered as single dose on 1 or 2 days post-tumor implantation", "type": "functional", "details": "route intraperitoneal", "summary_of_the_method": "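Early disease: BDF1 mice carrying sc trocar implants of about 40 mg Lewis lung fragments. One ip dose given on day 1 or 2 after implant, in distilled water or saline, at ≤0.5 ml. Endpoints were % increase in life-span of dying animals and delay in days for the primary tumor to reach 1 g. Untreated controls served as reference.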"}, "[6]": {"experiment": "Antitumor activity against mouse early Lewis lung carcinoma allografted in BDF1 mouse assessed as increase in host life span at 30 mg/kg, ip administered as single dose on 1 or 2 days post-tumor implantation", "type": "functional", "details": "route intraperitoneal", "summary_of_the_method": "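BDF1 mice (C57Blk/6 × DBA/2) implanted sc by trocar with ~40 mg Lewis lung tumor fragments from bacteriologically sterile donor tumors. Single ip dose on day 1 or 2, as a solution or suspension in water (CMC or gum acacia) or saline (HPC or Tween 80). Read-out is […]. Same-dose toxicity controls were run in nontumor-bearing mice.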"}, "[7]": {"tested_on": "Mus musculus", "experiment": "Antitumor activity against mouse advanced Lewis lung carcinoma allografted in BDF1 mouse assessed as disease cure at 30 mg/kg, ip administered as single dose on 7th day post-tumor implantation measured for 80 days post-drug treatment", "type": "functional, organism-based", "set-up": "dose 30 mg/kg", "summary_of_the_method": "as §1"}, "[8]": {"experiment": "Antitumor activity against mouse advanced Lewis lung carcinoma allografted in BDF1 mouse assessed as increase in host life span at 30 mg/kg, ip administered as single dose on 7th day post-tumor implantation", "type": "functional", "details": "route intraperitoneal", "summary_of_the_method": "as §2"}, "[9]": {"experiment": "Antitumor activity against mouse early Lewis lung carcinoma allografted in BDF1 mouse assessed as time delay in tumor growth at 13 mg/kg, ip administered as single dose on 1 or 2 days post-tumor implantation", "type": "functional", "details": "route intraperitoneal", "summary_of_the_method": "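Sc trocar implants of about 40 mg Lewis lung fragments in BDF1 mice. A single ip injection was given on day 1 or 2, in water or physiological saline, at ≤0.5 ml. Tumor size came from caliper length and width as w = ab²/2, measured at least twice weekly. Growth delay is the extra days taken to reach 1 g, compared with untreated controls.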"}, "[10]": {"experiment": "Antitumor activity against mouse early Lewis lung carcinoma allografted in BDF1 mouse assessed as time delay in tumor growth at 30 mg/kg, ip administered as single dose on 1 or 2 days post-tumor implantation", "type": "functional", "details": "route intraperitoneal", "summary_of_the_method": "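BDF1 mice (C57Blk/6 × DBA/2) implanted sc by trocar with ~40 mg Lewis lung tumor fragments from bacteriologically sterile donors. A single ip dose was given on day 1 or 2, as a solution or suspension in water or saline with suspending agent, at ≤0.5 ml. Tumors were measured by caliper at least twice weekly, with weight = ab²/2. Delay was taken as the days for the tumor to reach 1 g.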"}, "[11]": {"experiment": "Antitumor activity against mouse early Lewis lung carcinoma allografted in ip dosed BDF1 mouse assessed as disease cure administered as single dose on 1 or 2 days post-tumor implantation measured for 80 days post-drug treatment", "type": "functional", "summary_of_the_method": "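BDF1 mice implanted sc by trocar with ~40 mg Lewis lung fragments from sterile donor tumors. A single ip dose was given on day 1 or 2 after implant, in water or saline vehicle. Cures were scored in animals observed for at least 80 days after treatment. Drug-toxicity controls were matched non-tumor-bearing mice monitored for body weight and deaths.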"}, "[12]": {"experiment": "Ratio of ED50 for antitumor activity against mouse L1210 cells allografted in ip dosed mouse to LD10 for mouse"}, "[13]": {"experiment": "Antitumor activity against mouse advanced Lewis lung carcinoma allografted in BDF1 mouse assessed as increase in host life span at 45 mg/kg, ip administered as single dose on 7th day post-tumor implantation", "type": "functional", "details": "route intraperitoneal", "summary_of_the_method": "as §2"}, "[14]": {"tested_on": "Mus musculus", "experiment": "Antitumor activity against mouse advanced Lewis lung carcinoma allografted in BDF1 mouse assessed as disease cure at 32 mg/kg, ip administered as single dose on 7th day post-tumor implantation measured for 80 days post-drug treatment", "type": "functional, organism-based", "set-up": "dose 32 mg/kg", "summary_of_the_method": "as §1"}, "[15]": {"tested_on": "Mus musculus", "experiment": "Antitumor activity against mouse advanced Lewis lung carcinoma allografted in BDF1 mouse assessed as disease cure at 21 mg/kg, ip administered as single dose on 7th day post-tumor implantation measured for 80 days post-drug treatment", "type": "functional, organism-based", "set-up": "dose 21 mg/kg", "summary_of_the_method": "as §1"}, "[16]": {"experiment": "Antitumor activity against mouse advanced Lewis lung carcinoma allografted in BDF1 mouse assessed as increase in host life span at 21 mg/kg, ip administered as single dose on 7th day post-tumor implantation", "type": "functional", "details": "route intraperitoneal", "summary_of_the_method": "as §2"}, "[17]": {"experiment": "Antitumor activity against mouse advanced Lewis lung carcinoma allografted in BDF1 mouse assessed as increase in host life span at 32 mg/kg, ip administered as single dose on 7th day post-tumor implantation", "type": "functional", "details": "route intraperitoneal", "summary_of_the_method": "as §2"}, "[18]": {"tested_on": "Mus musculus", "experiment": "Antitumor activity against mouse advanced Lewis lung carcinoma allografted in ip dosed BDF1 mouse assessed as complete regression of established tumor administered as single dose on day 6 or 7 post-tumor implantation", "type": "functional, organism-based", "summary_of_the_method": "as §1"}, "[19]": {"tested_on": "Mus musculus", "experiment": "Antitumor activity against mouse advanced Lewis lung carcinoma allografted in BDF1 mouse assessed as disease cure at 9 mg/kg, ip administered as single dose on 7th day post-tumor implantation measured for 80 days post-drug treatment", "type": "functional, organism-based", "set-up": "dose 9 mg/kg", "summary_of_the_method": "as §1"}, "[20]": {"experiment": "Antitumor activity against mouse advanced Lewis lung carcinoma allografted in BDF1 mouse assessed as increase in host life span at 9 mg/kg, ip administered as single dose on 7th day post-tumor implantation", "type": "functional", "details": "route intraperitoneal", "summary_of_the_method": "as §2"}, "[21]": {"tested_on": "Mus musculus", "experiment": "Antitumor activity against mouse advanced Lewis lung carcinoma allografted in BDF1 mouse assessed as complete regression of established tumor at 9 mg/kg, ip administered as single dose on 7th day post-tumor implantation", "type": "functional, organism-based", "set-up": "dose 9 mg/kg", "summary_of_the_method": "as §1"}, "[22]": {"tested_on": "Mus musculus", "experiment": "Antitumor activity against mouse advanced Lewis lung carcinoma allografted in BDF1 mouse assessed as disease cure at 50 mg/kg, ip administered as single dose on 7th day post-tumor implantation measured for 80 days post-drug treatment", "type": "functional, organism-based", "set-up": "dose 50 mg/kg", "summary_of_the_method": "as §2"}, "[23]": {"tested_on": "Mus musculus", "experiment": "Antitumor activity against mouse advanced Lewis lung carcinoma allografted in BDF1 mouse assessed as disease cure at 40 mg/kg, ip administered as single dose on 7th day post-tumor implantation measured for 80 days post-drug treatment", "type": "functional, organism-based", "set-up": "dose 40 mg/kg", "summary_of_the_method": "as §2"}, "[24]": {"experiment": "Antitumor activity against mouse advanced Lewis lung carcinoma allografted in BDF1 mouse assessed as increase in host life span at 50 mg/kg, ip administered as single dose on 7th day post-tumor implantation", "type": "functional", "details": "route intraperitoneal", "summary_of_the_method": "as §2"}, "[25]": {"experiment": "Antitumor activity against mouse advanced Lewis lung carcinoma allografted in BDF1 mouse assessed as increase in host life span at 40 mg/kg, ip administered as single dose on 7th day post-tumor implantation", "type": "functional", "details": "route intraperitoneal", "summary_of_the_method": "as §2"}}, "note": "Activity calls are given as the source filed them. The calls are words filed in the database; no cut-off is given here.", "data": [{"smiles": "O=NN(CCCl)C(=O)N[C@H]1CCCC[C@H]1Cl", "note": "(relative stereo)", "values": [{"measurement": "Activity", "setting": "[1]", "result": "inactive"}, {"measurement": "ILS at 90 mg/kg", "setting": "[2]", "result": 62, "unit": "%"}, {"measurement": "Activity", "setting": "[3]", "result": "inactive"}, {"measurement": "ILS", "setting": "[4]", "result": ">25", "unit": "%"}]}, {"smiles": "O=NN(CCCl)C(=O)N[C@H]1CC[C@H](C(=O)O)CC1", "values": [{"measurement": "ILS at 13 mg/kg", "setting": "[5]", "result": 33, "unit": "%"}, {"measurement": "ILS at 30 mg/kg", "setting": "[6]", "result": 115, "unit": "%"}, {"measurement": "Activity", "setting": "[7]", "result": "inactive"}, {"measurement": "ILS at 30 mg/kg", "setting": "[8]", "result": 67, "unit": "%"}, {"measurement": "Time", "setting": "[9]", "result": 7.6, "unit": "days"}, {"measurement": "Time", "setting": "[10]", "result": 20, "unit": "days"}, {"measurement": "Activity", "setting": "[11]", "result": ">50", "unit": "%"}, {"measurement": "Ratio", "setting": "[12]", "result": 0.6}, {"measurement": "Activity", "setting": "[3]", "result": "Active"}]}, {"smiles": "O=NN(CCF)C(=O)N[C@H]1CC[C@H](C(=O)O)CC1", "values": [{"measurement": "ILS at 45 mg/kg", "setting": "[13]", "result": 60, "unit": "%"}, {"measurement": "Activity", "setting": "[3]", "result": "Active"}]}, {"smiles": "COC(=O)[C@H]1CC[C@H](NC(=O)N(CCCl)N=O)CC1", "values": [{"measurement": "Activity", "setting": "[14]", "result": "inactive"}, {"measurement": "Activity", "setting": "[15]", "result": "inactive"}, {"measurement": "ILS at 21 mg/kg", "setting": "[16]", "result": 113, "unit": "%"}, {"measurement": "ILS at 32 mg/kg", "setting": "[17]", "result": 86, "unit": "%"}, {"measurement": "inhibition", "setting": "[18]", "result": "Active"}, {"measurement": "Activity", "setting": "[3]", "result": "inactive"}]}, {"smiles": "O=NN(CCF)C(=O)NC1CC2CCC1C2", "note": "(stereo not given)", "values": [{"measurement": "Activity", "setting": "[19]", "result": "inactive"}, {"measurement": "ILS at 9 mg/kg", "setting": "[20]", "result": 40, "unit": "%"}, {"measurement": "inhibition", "setting": "[21]", "result": "inactive"}]}, {"smiles": "O=NN(CCCl)C(=O)NC1CCCCC1", "note": "[LOMUSTINE]", "values": [{"measurement": "Activity", "setting": "[22]", "result": "inactive"}, {"measurement": "Activity", "setting": "[23]", "result": "inactive"}, {"measurement": "ILS at 50 mg/kg", "setting": "[24]", "result": 15, "unit": "%"}, {"measurement": "ILS at 40 mg/kg", "setting": "[25]", "result": 31, "unit": "%"}, {"measurement": "inhibition", "setting": "[18]", "result": "Active"}, {"measurement": "Activity", "setting": "[3]", "result": "inactive"}]}]}
